# EphB4 antag: blocks human EphB4 binding to ephrin-B2; P54760; EphB4 LBD / TNYL-RAW-Alexa532 peptide, fluorescence polarization; inhibition, % at 7 µM; actives 0.15% (n = 97,000);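 active means inhibition above the screen-wide mean inhibition plus 3 SD, cut at about 15% in these data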
# Rev-RRE block: HIV Rev-RRE protein-RNA interaction inhibition | Rev peptide-RRE RNA binding, FRET | actives 0.79% (n = 97,000) | P05866 | inhibition, % at 8 µM;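 active means inhibition above the screen-wide mean plus 3 SD, cut at about 35% in these data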
#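 Probe or stimulus: fluorescein-Rev peptide as binding partner; assay system: Cy5-tagged RRE RNA duplex with fluorescein-tagged Rev peptide; timing: 5 min compound–RNA preincubation, then 15 min with peptide, 25 °C; medium: HEPES pH 7.5 buffer with KCl, MgCl2, NaCl and EDTA; signal: fluorescein-to-Cy5 FRET, 480 nm excitation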
# PTPN22 act: increases human PTPN22 phosphatase activity; Q9Y2R2; recombinant LYP, DiFMUP fluorescence; 0 = plate median, 100 = signal doubled; activation, % at 2 µM; actives 0.11% (n = 96,000);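 active means activation at 2 µM above a set limit, the mean plus 5 SD, cut at about 37% in these data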
# LYP inh 2: blocks human PTPN22 phosphatase activity. Q9Y2R2. recombinant LYP catalytic domain, DiFMUP fluorescence. inhibition, % at 2 µM. actives 0.21% (n = 96,000). AID 640;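 active means inhibition at 2 µM at or above a set limit, the screen mean plus 3 SD, cut at about 24% in these data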
# Numbers stand for hits; – = inactive; [ ] = another dose, or the depositor's remark. Sampled rows, rich in hits. Any-hit rate of the full collection: about 1.3%.
SMILES,EphB4 antag,Rev-RRE block,PTPN22 act,LYP inh 2
N#C[C@@H]1[C@@H]2C(=O)N(c3ccc4c(c3)OCCO4)C(=O)[C@@H]2C2c3ccccc3C=CN21 (some centres not stated),–,42,–,–
O=C(Nc1ccn(-c2ccccc2)n1)c1ccc(S(=O)(=O)N2CCCCCC2)cc1,–,–,–,–
CCOC(=O)c1ccc(NC(=O)CC2SCCNC2=O)cc1 (configuration not stated),–,–,–,–
Cn1cnnc1SCC(=O)Nc1ccc2nc(SCc3cccc4ccccc34)sc2c1,17,–,–,–
CCOC(=O)Cc1csc(NC(=S)NC(=O)c2ccc(Cl)cc2)n1,–,–,–,26
O=C(CNC(=O)c1cnccn1)Nc1ccc(F)c(F)c1F,–,–,–,–
COC(=O)C(NNc1ccccc1C)(NC(=O)c1ccc(F)cc1)C(F)(F)F (configuration not stated),–,–,–,–
CC(=O)Nc1nonc1NC(=O)c1ccc(C(C)(C)C)cc1,–,–,–,58
COc1ccc2cc3cc(C(=O)N4CCN(Cc5ccc6c(c5)OCO6)CC4)oc3nc2c1,–,–,–,26
O=C(N/N=C/c1ccncc1)c1cc2c(ccc3ccccc32)o1,–,–,–,–
O=C(N/N=C/c1cccc([N+](=O)[O-])c1)c1cc2c(ccc3ccccc32)o1,–,–,–,35
CCOC(=O)c1ccc(NC(=O)CC2NCCNC2=O)cc1 (configuration not stated),–,–,–,32
Cc1ccc2nc(/C(C#N)=C\c3ccc([N+](=O)[O-])o3)[nH]c2c1,–,64[fluorescence artefact?],–,–
Cc1cc(C)nc(-n2nc(C)cc2NC(=O)c2cccc(S(=O)(=O)N3CCCCC3)c2)n1,–,–,–,–
Nc1nnnn1/N=C/c1ccccc1OCc1ccccc1,–,–,–,–
CC(=O)c1ccc(-n2nnnc2SCC(=O)N2CCc3ccccc3C2)cc1,18,–,–,–
Cc1ccc(-c2nc3cccnc3o2)cc1NC(=O)COc1ccc(C(C)(C)C)cc1,82[fluorescence artefact?],–,–,–
O=C(NCc1ccccc1)N1CCC(c2nc3ccccc3[nH]2)CC1,–,–,–,–
CCOC(=O)Cc1csc(NC(=O)c2sc3nc4ccc(C)cc4cc3c2N)n1,–,81[fluorescence artefact?],–,–
Cc1ccc(-n2c(O)c(C=Nc3ccc4c(c3)OCO4)c3ccccc3c2=O)cc1C,–,–,–,–
O=C1N=C(N2CCOCC2)S/C1=C/c1ccc(-c2ccccc2Cl)o1,–,–,–,–
CCNc1ccc(Br)cc(C(=O)/C=C/c2ccc(Cl)cc2Cl)c1=O,–,79[fluorescence artefact?],–,–
O=C1CC(N2CCN(c3ccccc3)CC2)C(=O)N1c1ccc2c(c1)OCCO2 (configuration not stated),–,–,–,–
OCc1nc2ccccc2n1CC(O)Cn1ccc2ccccc21 (configuration not stated),–,–,–,–
CCC(C)(C)n1c(=O)[nH]c2c(c1=O)CCC2,–,–,–,–
SMILES,EphB4 antag,Rev-RRE block,PTPN22 act,LYP inh 2
Cn1c(=O)c(-c2ccccc2)nc2ccccc21,–,–,–,–
O=C(c1ccccc1)c1cnc(Nc2ccccc2Cl)s1,–,–,–,–
CCSC1=NC2(CCCCC2)Nc2sc3c(c21)CCCC3,–,–,–,–
CCOC(=O)c1cc2n(c1/N=C/N(C)C)-c1ccccc1C2=O,–,135[fluorescence artefact?],–,–
OCCCc1nc2n(n1)C(c1ccccc1Cl)C=C(c1cccs1)N2 (configuration not stated),–,92[fluorescence artefact?],–,–
CCN(CC)c1ccc(C=Nc2ccc(N(C)C)cc2)c(O)c1,–,81[fluorescence artefact?],–,–
COc1cc(/C=C2\SC(c3ccc(C)cc3)=NC2=O)cc(OC)c1OC,–,51,–,–
O=C(CO/N=C/c1cccc([N+](=O)[O-])c1)Nc1ccc2ccccc2c1,–,–,–,–
COc1cc([N+](=O)[O-])ccc1N/C=C/C(=O)c1cccs1,–,77,–,–
Nc1nnnn1/N=C/c1ccccc1C(F)(F)F,–,–,–,69
O=C(OCc1ccc(Cl)cc1)c1ccccc1C(=O)c1ccccc1,–,–,–,–
COc1ccc(C2C=C(c3ccccc3)Nc3ncnn32)cc1 (configuration not stated),–,45,–,–
CCCCC(CC)Cn1c2nc3ccccc3nc2c2c(=N)oc(C)nc21 (configuration not stated),–,37,–,–
Cc1cccn2c(=O)c(C=Nc3ccccc3)c(NCc3ccco3)nc12,–,–,–,–
Cc1cc(C)n(S(=O)(=O)c2cccc(Cl)c2Cl)n1,–,–,–,–
Cc1cc(C(=O)COC(=O)c2ccccc2O)c(C)n1Cc1cccs1,–,–,–,–
Cc1ccc(-c2nc3cccnc3o2)cc1NC(=O)COc1ccc(Cl)cc1C,–,–,–,–
NC1=CC(=O)c2cccc3cccc1c23,–,56,–,–
Cc1cccn2c(N)c(-c3ccccc3)nc12,–,108[fluorescence artefact?],–,–
CCOC(=O)Cc1csc(NC(=O)c2cccnc2)n1,–,–,–,–
Cc1cccc(N/C=C/c2onc(C)c2[N+](=O)[O-])c1,–,95[fluorescence artefact?],–,–
CCN(CC)c1ccc(N=Cc2ccc(N(CC)CC)cc2O)cc1,–,96[fluorescence artefact?],–,–
O=[N+]([O-])c1ccc(N2CCN(S(=O)(=O)c3ccccc3)CC2)cc1NCc1cccnc1,–,–,–,–
CCCCC(CC)Cn1c(N)c(C#N)c2nc3ccccc3nc21 (configuration not stated),–,–,–,–
COC(=O)c1c(=O)n(O)c2ccc(OC)cc2[n+]1[O-],–,41,–,–
SMILES,EphB4 antag,Rev-RRE block,PTPN22 act,LYP inh 2
CC(C)OCCCn1c(=N)c(C(N)=S)cc2c(=O)n3ccccc3nc21,–,66,–,–
CCOc1ccc(C2=C/C(=C/c3cccnc3)C(=O)O2)cc1,–,111[fluorescence artefact?],–,–
O=C(C1=C(O)C(=O)N(c2ncccn2)C1c1ccc(Cl)c(Cl)c1)c1ccco1 (configuration not stated),–,51,–,–
CCCCCCCCC/C(=N\O)c1ccccn1,–,–,–,28
Oc1ccccc1NCC(O)Cn1ccc2ccccc21 (configuration not stated),–,63,–,–
CCOc1ccccc1C1C(C(N)=O)=C(C)Nc2nc(CCCO)nn21 (configuration not stated),–,–,–,–
O=C(NC(=S)Nc1nc2c(s1)CSc1ccccc1-2)c1ccccc1,–,–,–,–
Cc1ccc([C@@H]2C3COCC=C3C(C#N)=C(N)C2(C#N)C#N)o1 (some centres not stated),–,42,–,–
CCN1CCc2c(C#N)c(N3CCCCC3)nc(NCc3ccccc3)c2C1,–,–,–,–
CCOC(=O)Cc1csc(NC(=O)c2ccc(NC(C)=O)cc2)n1,–,–,–,–
COc1cc(/C=C2\SC(c3ccc(C)cc3)=NC2=O)ccc1O,–,77[fluorescence artefact?],–,–
c1ccc(CN2CCN(C3=Nc4cccc5cccc3c45)CC2)cc1,–,–,–,–
